Results from the RNAGym collection of RNA variant scans (doi:10.1126/science.aae0568).
This sample holds only a part of the variants without activity.

B1: tRNA (parent)
chain: GUUCCGUUGGCGUAAUGGUAACGCGUCUCCCUCCUAAGGAGAAGACUGCGGGUUCGAGUCCCGUACGGAACG

Variants of: B1
Test: yeast fitness relative to wild type (ratio to wild type); higher = fitter; tRNA-Arg(CCU), competitive growth, 37 C, YPD
Summary of the method: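 Variants of the tRNA-Arg(CCU) gene, chemically synthesised with a 3% per-site mutation rate at 69 sites, were placed at the native genomic locus in Saccharomyces cerevisiae. The pooled strains were competed in YPD at 37°C for 24 hours in six parallel replicates. Gene amplicons from the start population and from each end population were read by 100-nucleotide paired-end sequencing. Darwinian fitness relative to wild type came from changes in genotype frequencies; genotypes needed ≥ 100 starting reads, and estimates < 0.5 were set to 0.5.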

Row | Variant | yeast fitness
1 | C34U C61U | 1
2 | C5G A36U C66U | ≤ 0.5
3 | A36C G39C A65C A69C | ≤ 0.5
4 | G9A A36U G39A G67A | ≤ 0.5
5 | G6A C29G A43U | ≤ 0.5
6 | G50A A57C C60G C61U | ≤ 0.5
7 | U13G U19A C27G | 0.626
8 | C24U A40C G48A | 0.634
9 | G63A G67A | 0.693
10 | U16A G17A C22G C61U G68C | 0.659
11 | A14C C22G G25A C31U | 0.528
12 | C5G C27U C46U | 0.754
13 | C4G G12U A14C C49U C66U | ≤ 0.5
14 | U3C C31U A70U | 0.865
15 | U2C U8C A20U U28A G67U | ≤ 0.5
16 | C5A C30U A40U | 0.621
17 | U3C A15C U47G U54A G58A | ≤ 0.5
18 | G23A A45U G56A | 0.727
19 | G12C U26A G48A G56C | ≤ 0.5
20 | G17C C61G C66U | ≤ 0.5
21 | U2G C4U A20C C30G | ≤ 0.5
22 | A21U U54A C61U | ≤ 0.5
23 | U3G C11U G67A | 0.564
24 | C5U C22U C30G C55U | ≤ 0.5

Row | Variant | yeast fitness
25 | U2C C5G C24U G38C G39A | ≤ 0.5
26 | C31G A57U G58C | ≤ 0.5
27 | C31G A45U U47A G67A | ≤ 0.5
28 | G6C A14G A20C C31A U64A G67A | ≤ 0.5
29 | G12A A14G A21G C24G U28G | 0.674
30 | A15G A57C | 0.636
31 | U2A A21C G39A G52C C62U | ≤ 0.5
32 | G6C A37G C60G A65U | ≤ 0.5
33 | A20C C46A C49G G63A | ≤ 0.5
34 | G50A G51C C60G | ≤ 0.5
35 | C11A A15C C24G U59A | ≤ 0.5
36 | G12A C60U | 0.777
37 | G10A G17C C31U C55U C60A | ≤ 0.5
38 | C4U U7G C34G G51A | ≤ 0.5
39 | C11U C30G A40C C61U | ≤ 0.5
40 | C4A A15G G17A | 0.724
41 | C4G U7C C27A A70U | ≤ 0.5
42 | U13C C31A C46U A70C | ≤ 0.5
43 | G10C C27G C30G G58A | 0.557
44 | U28A U32C A43C A57C | ≤ 0.5
45 | U2G C4G C11A | ≤ 0.5
46 | G23A A36U G39C G68A | ≤ 0.5
47 | G9A C29U A65U | ≤ 0.5
48 | C27G A45C C49U G52A U59C | 0.6

Row | Variant | yeast fitness
49 | G10A U19A A42G U64A | 0.612
50 | A20C G41A G58U | 0.706
51 | C5G G25A C46A | 0.651
52 | A15U C33G A43C G44U | ≤ 0.5
53 | U32A A65C | 0.887
54 | G17C U53A | 0.583
55 | C5A U59A A69G | ≤ 0.5
56 | U8G C49U C55U | 0.549
57 | A14U G23C C29G G51A G56C | ≤ 0.5
58 | G9A C46A | 0.91
59 | C24U C49U U59G G67U | ≤ 0.5
60 | C31G G63C A65C | ≤ 0.5
61 | C24U G56A C60A | 0.594
62 | C4U C34G U35A A42U | ≤ 0.5
63 | U2A C22U A40C G58C C66U | ≤ 0.5
64 | C31U A69U A70C | 0.778
65 | C24U C27A | 0.882
66 | G6A U19A U53A C60A A69U | ≤ 0.5
67 | G48C G51C | 0.591
68 | C4G U7C C33G G52A | 0.652
69 | U2G G9C A70G | 0.585
70 | G44U G58A | 0.946
71 | A14G C22U C34U U54C C55A | ≤ 0.5
72 | U3C A45U U59C | 0.699

Row | Variant | yeast fitness
73 | A20C G52C | 0.583
74 | A14U A57C U59A | 0.703
75 | A45C G68C | 0.839
76 | A15U A20C C46G G50C C61G | 0.604
77 | A45U G56C G58A A65U | 0.5
78 | C22A A65U | 0.849
79 | G12U G39A C66G | ≤ 0.5
80 | C4G C46A | 0.915
81 | A15G U64G A69C | 0.564
82 | C4A C66A | 0.569
83 | U3C A21C A45C C49U | 0.532
84 | U19A C27A C46A | 0.506
85 | C5U C66G | 0.779
86 | C4G C61A C62U A65U A69C | ≤ 0.5
87 | U13A A40U C55U | 0.681
88 | G12C U53A | 0.594
89 | A21C C29G G68C | 0.557
90 | C4G U8G U35C U53G | ≤ 0.5
91 | A21C C22A U26C U35C | ≤ 0.5
92 | G10A G63C A65G | ≤ 0.5
93 | C29U G38C C49U G68A | ≤ 0.5
94 | A20G C29G G63C | ≤ 0.5
95 | C4A C31U G44A A45U | 0.574
96 | G10A C60U | 0.544

Row | Variant | yeast fitness
97 | A43G C60U C62U C66U A70C | ≤ 0.5
98 | A21U C30G C31U G48C | 0.753
99 | G6C U8A G51A | ≤ 0.5
100 | A14G G48A C62A | 0.65
101 | G18A A21C U32G | 0.614
102 | C5A U8C A20G C34G A43U C66U | ≤ 0.5
103 | U16A C31G | 0.87
104 | C46A U47G G50A | 0.544
105 | C11A C27A C55U | ≤ 0.5
106 | G9A C27G C31U C46G G51C G52A | ≤ 0.5
107 | C11U A14U U19G | ≤ 0.5
108 | G10U U13A | 0.675
109 | U19G C55G A69U | 0.54
110 | A21C C60G C62G A70C | ≤ 0.5
111 | C29A C30U A42U | ≤ 0.5
112 | C5G A36G A43U | 0.549
113 | A37C C55G G63A | ≤ 0.5
114 | A45U A65C | 0.801
115 | G10A U35G A43G C46U A69U | ≤ 0.5
116 | G56A U59C A65C | 0.738
117 | C31G A36C G41A C49U | ≤ 0.5
118 | G23C C29G A43U G50A A65C | 0.542
119 | A21C A40U A45G A65C | 0.547
120 | U7G A15C U16A C33G A37C C49A U53C | ≤ 0.5

Row | Variant | yeast fitness
121 | C4U C11G C29A U54A A57U | ≤ 0.5
122 | A15C C49G C62U | 0.636
123 | C5A C11G G51A C61U | ≤ 0.5
124 | U35A C49G C66G | ≤ 0.5
125 | A15G G48A C62U | 1.03
126 | A36G A37U A69C | 0.663
127 | U3C G48C | 0.817
128 | C27U G48A A65U | 0.714
129 | C29A C31U A43U | 0.506
130 | U47A C49U A65C | 0.702
131 | G9A U26A | 0.837
132 | U13G C61A G67A | ≤ 0.5
133 | C34A G67C | 0.782
134 | C4G G25C C46U G50A | 0.636
135 | U28A U32G C55G | 0.505
136 | C5U C22G A65G | 0.588
137 | C33G G63A | 0.6
138 | C4A C22G G51C A65C | 0.731
139 | C11U G39A | 0.947
140 | G18A A65C | 0.759
141 | C11G G58A A70G | 0.659
142 | U3A G6A C31U A40C | ≤ 0.5
143 | G9C U54C U59C A69G | ≤ 0.5
144 | A21G A40G C55A | 0.535

Row | Variant | yeast fitness
145 | A14U U53C | 0.613
146 | G9C U19C G48A U64C | 0.609
147 | U8A U19A G50C | ≤ 0.5
148 | C60U C61G | 0.643
149 | C5G A20G C62U C66G | 0.663
150 | C4U A57U C61U | 0.605
151 | U8A G18C G48C A65G | ≤ 0.5
152 | G39A C49U | 0.842
153 | U3A G12C A15C U19A C34U C49A G67A | ≤ 0.5
154 | A20U G23C U35G | 0.643
155 | C11A A20G C46U G50C C60A | ≤ 0.5
156 | G63U A69U | 0.83
157 | U3A C4U C31A C66G G68C | ≤ 0.5
158 | C11A C33A A40G A43G | ≤ 0.5
159 | C5G C34A G39C G52A G58A G63A | ≤ 0.5
160 | C11G C22U C27U U47A G52C | 0.67
161 | C11A A36G C49G A70G | 0.584
162 | C4A A65G | 0.946
163 | C4A A65U | 0.719
164 | C5G A36U C46G C62A A69C | ≤ 0.5
165 | U26A C60U | 0.744
166 | C4G G10C C34U C46G | ≤ 0.5
167 | C30G A57G G68U | ≤ 0.5
